The list is not random: actives were taken first. Their share in the collection is about 2.1%.
aDG glyco act – alpha-DG glycosylation activation; Pro5-aDG cells, alpha-DG glycosylation AlphaScreen (IIH6); 0% Pro5, 100% B10-LARGE cell signal; activation, % at 10 µM; hit rate 0.22% among 360,000; AID 624168;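 active = activation of at least 8% versus controls, or a plate z-score of at least 8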;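 also: Pro5 are CHO cells carrying HIG-tagged alpha-DG that lacks glycosylation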
PfGluPho inh – PfG6PD (Plasmodium falciparum) enzyme inhibition; PfGluPho enzyme, NADPH resazurin-diaphorase fluorescence; inhibition, % at 20 µM; hit rate 0.78% among 350,000; AID 504690;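 active = inhibition reaching at least a set limit at 20 µM in the primary screen, cut at about 59% in these data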;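 also: 0% = DMSO wells with substrate and 100% = DMSO wells lacking glucose-6-phosphate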
Cardio protect – protects H9c2 cardiomyocytes from peroxide injury. protection from H2O2 cell death, % at 20 µM. hit rate 0.63% among 360,000. AID 588492. H2O2 injury protection, ATPLite, 2 h;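 active = compounds giving at least 50% protection of heart cells from peroxide-induced death in the single-dose screen, raw or plate-pattern-corrected value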;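 also: 0% = DMSO wells with peroxide and 100% = DMSO wells without peroxide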
B2AR ag – activates human beta-2 adrenergic receptor causing internalization; P07550; AID 504454; hit rate 0.43% among 340,000; Am2.2-beta2AR cells, FAP receptor internalization, flow cytometry; response, % (concentration not given with the values);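 active = response above a set limit, near 3 SD of response in nonfluorescent compounds, cut at about 42% in these data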
Target sequence (P07550 whole entry, looked up): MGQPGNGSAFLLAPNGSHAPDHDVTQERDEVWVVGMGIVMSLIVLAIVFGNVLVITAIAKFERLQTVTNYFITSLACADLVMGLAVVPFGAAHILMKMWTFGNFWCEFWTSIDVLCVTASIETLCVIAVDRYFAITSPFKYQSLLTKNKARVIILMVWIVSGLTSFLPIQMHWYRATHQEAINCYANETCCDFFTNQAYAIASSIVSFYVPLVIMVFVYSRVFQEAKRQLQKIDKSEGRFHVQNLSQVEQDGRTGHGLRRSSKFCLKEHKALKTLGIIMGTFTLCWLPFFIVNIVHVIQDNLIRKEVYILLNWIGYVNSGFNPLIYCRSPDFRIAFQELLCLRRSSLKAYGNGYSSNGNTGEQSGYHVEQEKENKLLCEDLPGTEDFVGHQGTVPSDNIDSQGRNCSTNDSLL
UCH37 inh – blocks the human deubiquitinase UCH37. Q9Y5K5. purified proteasome/UCH37, Ub-AMC cleavage fluorescence. inhibition, % (test concentration not listed). hit rate 0.33% among 330,000;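 active = mean inhibition over replicate wells above about 20%, limit read from the data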;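 also: 0% = compound-free wells with enzyme and 100% = wells lacking proteasome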
Target sequence (Q9Y5K5 whole entry, looked up): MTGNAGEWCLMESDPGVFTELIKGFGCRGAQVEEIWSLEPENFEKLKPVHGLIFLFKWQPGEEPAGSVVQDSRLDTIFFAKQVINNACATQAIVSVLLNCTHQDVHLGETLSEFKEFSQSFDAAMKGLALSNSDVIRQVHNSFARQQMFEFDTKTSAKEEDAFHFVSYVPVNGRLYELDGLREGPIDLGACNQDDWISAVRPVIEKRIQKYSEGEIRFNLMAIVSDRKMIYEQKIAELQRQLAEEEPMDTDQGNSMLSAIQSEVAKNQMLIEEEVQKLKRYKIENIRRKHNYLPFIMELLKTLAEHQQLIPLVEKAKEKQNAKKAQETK
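Assay system: Proteasome-bound UCH37. Buffer or medium: pH 7.4 Tris-HCl (50 mM) with ovalbumin, ATP-MgCl2, DTT. Incubation: 30 min preincubation with enzyme, 25 min cleavage at room temperature. Measured by: fluorescence, ex 355 nm, em 460 nm. Read-out basis: percent inhibition. Control set: wells without proteasome as full block, compound-free enzyme plus substrate as uninhibited.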
HKDC1 inh – blocks human hexokinase HKDC1 activity; recombinant HKDC1, G6PDH/diaphorase resazurin coupled fluorescence; inhibition, % at 20 µM; hit rate 0.16% among 340,000; AID 493160;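 active = inhibition above about 35% when tested at 20 µM, limit read from the data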;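 also: plate controls were DMSO wells with enzyme for no effect and DMSO wells lacking enzyme for full effect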
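Material – in-house recombinant HK5 (HKDC1) enzyme · Quantity – HKDC1 at 5 µg/mL · Buffer or medium – pH 8.0 Tris buffer with 10 mM MgCl2 · Reagent – glucose with 1 mM ATP · Dosing – single 20 µM dose · Times – reaction time 90 min, room temperature, protected from light · Technique – resorufin fluorescence at 613 nm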
PfGluPho conf – PfG6PD inhibition, single-dose confirmed; hit rate 34% among 2,400; inhibition, % at 20 µM; AID 504753; recombinant PfGluPho, NADPH-diaphorase-resazurin fluorescence; shares compounds with PfGluPho inh;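 active = inhibition of at least 50% at 20 µM in any single replicate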;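 also: 0% = DMSO with substrate and 100% = DMSO lacking glucose-6-phosphate substrate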
Diaphorase 10uM – counter-screen for P. falciparum G6PD inhibitors: diaphorase inhibitors, oxidizers; shares compounds with PfGluPho inh; diaphorase-coupled resazurin reduction, fluorescence, NADPH 10 uM; inhibition, % at 20 µM; hit rate 39% among 820; AID 504862;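 active = average inhibition reaching 50% or more with the compound at 20 µM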;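 also: resorufin red fluorescence formed as diaphorase reduces resazurin using NADPH; 0% = DMSO with enzyme and 100% = DMSO without enzyme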
Diaph ctr 30uM – inhibits diaphorase or oxidizes, flagging false PfG6PD hits. shares compounds with PfGluPho inh. hit rate 29% among 820. Diaphorase/resazurin coupled assay, resorufin fluorescence, 30 uM NADPH. inhibition, % at 20 µM. AID 504863;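 active = inhibition averaging 50% or more, tested at 20 µM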;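 also: 0% = DMSO with enzyme and 100% = DMSO wells lacking diaphorase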
The depositor's hits bear a star; . = no result given.

SMILES	aDG glyco act	PfGluPho inh	Cardio protect	B2AR ag	UCH37 inh	HKDC1 inh	PfGluPho conf	others
Cc1ccc(Nc2cc(C)c(O)c(C)c2)cc1	1	107*	-11	6	1	29	69*	Diaphorase 10uM=62*;Diaph ctr 30uM=28
COc1ccc(NC(=O)c2ccc(NC(=O)c3cccnc3)cc2)cc1	0	1	-1	.	.	.	.
Cc1ccc(Nc2nc3ccccc3s2)cc1	0	15	-17	13	2	-7	.
CC(CC(C)C)=NNc1ccc([N+](=O)[O-])cc1[N+](=O)[O-]	.	.	.	.	5	.	.
O=C(COc1ccccc1[N+](=O)[O-])NN=Cc1ccc(O)cc1	.	.	.	.	4	.	.
O=CNc1ccc2c3c(cccc13)-c1ccccc1-2	1	104*	-6	-30	-185	26	18
Cc1ccc2nc(Nc3ccccc3)c(C=NO)c(=O)n2c1	.	.	.	.	2	.	.
CC(C)C=NNC(=O)CCCCC(=O)NN=CC(C)C	.	.	.	.	2	.	.
Cc1ccc(/C=C/C(=O)NCc2cccs2)c(C)c1	0	88*	-10	4	1	2	29
COc1ccc(C=NNC(=O)c2nc(-c3ccccc3)n(-c3ccccc3)n2)c(O)c1	.	.	.	.	-39	.	.
Cc1cccc(NC(=O)c2sc3nc(-c4ccccc4)cn3c2C)n1	1	61*	34	2	-46	-7	11
Cn1c(C(=O)Nc2ccc3c(c2)OCO3)cc2sccc21	0	81*	-12	2	2	8	22
S=c1[nH]nc(-c2ccncc2)n1N=Cc1cccc(Cl)c1	.	.	.	.	5	.	.
O=[N+]([O-])c1ccc(Sc2cccc3cccnc23)cc1	0	114*	-4	1	6	14	83*	Diaphorase 10uM=77*;Diaph ctr 30uM=72*
CCc1ccccc1N1CSC2=C(C#N)C(c3cc(OC)c(OC)cc3OC)CC(=O)N2C1 (stereo not drawn)	0	67*	8	-3	0	10	26
CCC(c1ccc(O)c(O)c1)C(CC)c1ccc(O)c(O)c1 (stereo not drawn)	0	78*	-3	5	3	6	57*	Diaphorase 10uM=8;Diaph ctr 30uM=3
CC1(C)Cc2c(c(N3CCOCC3)nc3sc(-c4ccc(C(=O)O)o4)c(N)c23)CO1	0	14	25	-23	-115	0	.
COC(=O)c1c(-c2ccc(C(C)(C)C)cc2)csc1NC(=O)C1C2CCC(O2)C1C(=O)O (stereo not drawn)	0	70*	0	1	0	-17	31
CCCOc1ccc(/C=C2\SC(N)=NC2=O)cc1OC	0	7	-3	10	-2	3	.
COc1ccc2c(c1)c(C(=O)NN=Cc1ccc(Cl)cc1)c(C)n2C	.	.	.	.	0	.	.
COc1ccc(OCC(=O)NN=C/C(C)=C/c2ccco2)c(Br)c1	.	.	.	.	-4	.	.
CCOc1cccc(-c2c(C(=O)N/N=C/c3ccc(C)s3)nnn2-c2nonc2N)c1	0	67*	11	20	.	4	40
COc1cc(/C=N/NC(=O)c2ccc(CN3C(=O)c4cccc5cccc3c45)cc2)cc(OC)c1O	0	64*	9	12	.	5	43
O=C(Nc1ccccc1)c1cc2ccccc2s1	0	71*	-16	-1	1	-2	15
CC(OC(=O)CCN=C1NS(=O)(=O)c2ccccc21)C(=O)Nc1ccc(N(C)C)cc1 (stereo not drawn)	0	70*	-2	-1	.	5	5
SMILES	aDG glyco act	PfGluPho inh	Cardio protect	B2AR ag	UCH37 inh	HKDC1 inh	PfGluPho conf	others
COC(=O)/C=c1/sc2nc3ccccc3n2c1=O	0	75*	1	2	.	-32	40
COc1ccccc1/C=N/NC(=O)CC(=O)NCc1ccccc1	0	105*	2	-3	.	-4	86*	Diaphorase 10uM=93*;Diaph ctr 30uM=82*
Cc1ccccc1N=Nc1c(C)[nH]n(-c2ccccc2)c1=O	.	-17	.	.	8	16	.
COc1ccc(CN(C)S(=O)(=O)c2nnc(NC(=O)c3ccccc3OC)s2)cc1OC	0	10	-11	15	3	0	.
COc1cc(/C=N/O)cc(Br)c1OCc1ccc(Cl)cc1	1	81*	-20	-9	.	7	11
Cc1cc(OCCSc2nnc(-c3cccs3)n2C)ccc1Cl	0	70*	-20	-9	6	5	22
O=C1C(c2ccccc2)=[N+]([O-])c2ccccc21	4	61*	-33	25	-17	25	12
O=C(NN=Cc1ccc(Cl)cc1Cl)c1cccc(N2CCCC2=O)c1	.	.	.	.	0	.	.
Cc1cc(O)ccc1N/C=C(\C#N)c1nc2ccccc2o1	0	-13	-4	4	.	-6	.
Cc1ccc(-n2c(N)c(C(=O)N3CCOCC3)sc2=S)cc1	0	53	1	1	9	-14	.
Cc1cccc(C=NNC(=O)c2cc3c(s2)-c2ccccc2CC3)c1	.	.	.	.	-107	.	.
COc1ccc(C(=O)NN=Cc2ccc(OC)c(CN3CCN(c4ccc(F)cc4)CC3)c2)cc1	.	.	.	.	2	.	.
Cc1ccc(N2CCN(C(=S)c3ccc(-c4ccccc4[N+](=O)[O-])o3)CC2)cc1	0	60*	-14	0	4	11	29
CCc1cccc(C)c1NC(=O)CON=C(C)c1cc2ccccc2o1	.	.	.	.	4	.	.
O=C(O)c1ccccc1C=Nn1c(C2CCCCC2)n[nH]c1=S	.	.	.	.	3	.	.
O=C1/C(=C\c2cccnc2)SC(=S)N1c1ccc(F)cc1	-1	8	2	-104	3	-7	.
O=C(O)c1ccc(N2CC3CC(C2)c2cccc(=O)n2C3)c(NC(=S)Nc2ccc(Cl)cc2Cl)c1 (stereo not drawn)	0	59*	-12	-2	4	-11	27
Cc1ccc(-c2c(C(=O)N/N=C/c3cccs3)nnn2-c2nonc2N)cc1	0	81*	10	-10	.	3	69*	Diaphorase 10uM=61*;Diaph ctr 30uM=48
NC(=S)NN=C1CC(n2nnn(-c3cccc(Cl)c3)c2=S)C2COC1O2 (stereo not drawn)	.	.	.	.	3	.	.
CCc1ccc(NC(=O)Nc2cc(C(=O)O)ccc2N2CC3CC(C2)c2cccc(=O)n2C3)cc1 (stereo not drawn)	0	20	-1	0	2	-1	.
O=C(O)CC1SC(NN=Cc2ccc(Br)cc2)NC1=O (stereo not drawn)	.	.	.	.	11	.	.
CCOc1cc(CNc2ccc(N3CCCC3)cc2)cc(Cl)c1OC	0	84*	-5	-1	2	2	63*	Diaphorase 10uM=-4;Diaph ctr 30uM=-5
Oc1ccc(/C=N/N2CCCCC2)c(O)c1O	0	118*	5	1	.	-1	92*	Diaphorase 10uM=98*;Diaph ctr 30uM=96*
Cc1ccc(N2CC(C(=O)OCC(=O)c3ccc([N+](=O)[O-])cc3)CC2=O)cc1 (stereo not drawn)	0	60*	5	5	0	-2	57*	Diaphorase 10uM=-9;Diaph ctr 30uM=-2
c1ccc2c(c1)[nH]c1ccccc12	0	11	-9	-2	-1	0	.
CN(C)S(=O)(=O)c1cccc(NC(=S)Nc2cccc3cnccc23)c1	3	69*	-16	4	-1	11	8
Cc1ccc(C(=O)Nc2scc(-c3ccccc3)c2C(=O)O)cc1	0	105*	-14	0	0	3	47

Bioassay records (PubChem BioAssay)
